ChEMBL document CHEMBL1121685, “Development of new mitomycin C and porfiromycin analogues” (J Med Chem, 1981)

Experiments:
[1] = test system: Mus musculus; test: Effect of compound on total white blood cell count in BDG1 male mice, after intraperitoneal administration at a dose of 5.03 mg/kg on day 7; format: functional
Procedure, shortened: (§1)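 Single ip dose given on day 0 to BDG₁ male mice. Total white blood cell count measured on days 3, 5 and 7, expressed as % change from control. Highest dose was at the LD₅₀, or at twice the optimal dose where so footnoted. Significance reported at p ≤ 0.05 and p ≤ 0.01. D marks death of one or more mice.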

[2] = test system: Mus musculus; test: Effect of compound on total white blood cell count in BDG1 male mice, after intraperitoneal administration at a dose of 2.83 mg/kg on day 5; format: functional
Procedure, shortened: (§2)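 Single ip dose given on day 0 to BDG1 male mice over a descending dose series. Total white blood cell count is expressed as % change from untreated control on days 3, 5 and 7. Significance is flagged at p ≤ 0.05 and p ≤ 0.01.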

[3] = test system: Mus musculus; test: Minimum effective dose that show activity against P-388 murine leukemia cells in CDF1 female mice, after intraperitoneal administration (optimal dose is 3.2 mg/kg); format: functional; details: P388, ip, read-out: MED
Procedure, shortened: (§3)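 10⁶ P-388 ascites cells implanted ip in CDF₁ female mice. Six mice per dose, 10 saline-injected controls, and a concurrent mitomycin C reference group. %T/C = median survival time of treated/control × 100. MED is the lowest dose giving %T/C > 125. Therapeutic ratio = optimal dose/MED.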

[4] = test system: Mus musculus; test: Effect of compound on total white blood cell count in BDG1 male mice, after intraperitoneal administration at a dose of 3.77 mg/kg on day 7; format: functional; procedure, shortened: as §2
[5] = Therapeutic ratio is expressed as ratio of optimal dose and minimum effective dose; format: ADME; details: mouse; read-out: TR; procedure, shortened: as §3
[6] = test system: Mus musculus; test: Effect of compound on total white blood cell count in BDG1 male mice, after intraperitoneal administration at a dose of 6.7 mg/kg on day 3; format: functional; procedure, shortened: as §1
[7] = test system: Mus musculus; test: Effect of compound on total white blood cell count in BDG1 male mice, after intraperitoneal administration at a dose of 5.03 mg/kg on day 3; format: functional; procedure, shortened: as §1
[8] = test system: Mus musculus; test: Effect of compound on total white blood cell count in BDG1 male mice, after intraperitoneal administration at a dose of 6.7 mg/kg on day 5; format: functional; procedure, shortened: as §1
[9] = test system: Mus musculus; test: Effect of compound on total white blood cell count in BDG1 male mice, after intraperitoneal administration at a dose of 3.77 mg/kg on day 5; format: functional; procedure, shortened: as §2
[10] = test system: Mus musculus; test: Effect of compound on total white blood cell count in BDG1 male mice, after intraperitoneal administration of a compound of 2.83 mg/kg on day 3; format: functional
[11] = test system: Mus musculus; test: Effect of compound on total white blood cell count in BDG1 male mice, after intraperitoneal administration at a dose of 5.03 mg/kg on day 5; format: functional; procedure, shortened: as §1
[12] = test system: Mus musculus; test: Effect of compound on total white blood cell count in BDG1 male mice, after intraperitoneal administration at a dose of 2.83 mg/kg on day 7; format: functional; procedure, shortened: as §2
[13] = test system: Mus musculus; test: Effect of compound on total white blood cell count in BDG1 male mice, after intraperitoneal administration at a dose of 6.7 mg/kg on day 7; format: functional; procedure, shortened: as §1
[14] = test system: Mus musculus; test: Effect of compound on total white blood cell count in BDG1 male mice, after intraperitoneal administration at a dose of 3.77 mg/kg on day 3; format: functional; procedure, shortened: as §2
[15] = test system: Mus musculus; test: Antitumor activity against P-388 murine leukemia cells in CDF1 female mice after intraperitoneal administration at the specified optimal dose of 3.2 mg/kg; format: functional
[16] = organism: Mus musculus; test: Degree of leukopenia produced by compound is assessed form Percent change in white cells on days 5; format: functional
Procedure, shortened: (§4)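 BDG₁ male mice received a single ip dose on day 0. The dose series topped out at the LD₅₀ level, or at twice the optimal dose for some agents. Total white blood cell count was taken on days 3, 5 and 7 and expressed as % change from untreated controls. Significance was set at p ≤ 0.05 or p ≤ 0.01.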

[17] = test system: Mus musculus; test: Effect of compound on total white blood cell count in BDG1 male mice, after intraperitoneal administration at a dose of 5.5 mg/kg on day 7; format: functional; procedure, shortened: as §1
[18] = test system: Mus musculus; test: Effect of compound on total white blood cell count in BDG1 male mice, after intraperitoneal administration at a dose of 7.4 mg/kg on day 7; format: functional; procedure, shortened: as §1
[19] = test system: Mus musculus; test: Effect of compound on total white blood cell count in BDG1 male mice, after intraperitoneal administration at a dose of 7.4 mg/kg on day 5; format: functional; procedure, shortened: as §1
[20] = test system: Mus musculus; test: Effect of compound on total white blood cell count in BDG1 male mice, after intraperitoneal administration at a dose of 9.8 mg/kg on day 5; format: functional; procedure, shortened: as §1
[21] = organism: Mus musculus; test: Half-wave potential produced by the compound at their optimal dose; format: functional; design: unit not given here
[22] = test system: Mus musculus; test: Effect of compound on total white blood cell count in BDG1 male mice, after intraperitoneal administration at a dose of 9.8 mg/kg on day 7; format: functional; procedure, shortened: as §1
[23] = test system: Mus musculus; test: Effect of compound on total white blood cell count in BDG1 male mice, after intraperitoneal administration at a dose of 5.5 mg/kg on day 5; format: functional; procedure, shortened: as §1
[24] = test system: Mus musculus; test: Effect of compound on total white blood cell count in BDG1 male mice, after intraperitoneal administration at a dose of 7.4 mg/kg on day 3; format: functional; procedure, shortened: as §1
[25] = test system: Mus musculus; test: Effect of compound on total white blood cell count in BDG1 male mice, after intraperitoneal administration at a dose of 5.5 mg/kg on day 3; format: functional; procedure, shortened: as §1
[26] = test system: Mus musculus; test: Effect of compound on total white blood cell count in BDG1 male mice, after intraperitoneal administration at a dose of 9.8 mg/kg on day 3; format: functional; procedure, shortened: as §1
[27] = test system: Mus musculus; test: Effect of compound on total white blood cell count in BDG1 male mice, after intraperitoneal administration at a dose of 3 mg/kg on day 5; format: functional; procedure, shortened: as §2
[28] = test system: Mus musculus; test: Effect of compound on total white blood cell count in BDG1 male mice, after intraperitoneal administration at a dose of 3 mg/kg on day 7; format: functional; procedure, shortened: as §2
[29] = test system: Mus musculus; test: Effect of compound on total white blood cell count in BDG1 male mice, after intraperitoneal administration at a dose of 1.27 mg/kg on day 5; format: functional; procedure, shortened: as §4
[30] = test system: Mus musculus; test: Effect of compound on total white blood cell count in BDG1 male mice, after intraperitoneal administration at a dose of 2.25 mg/kg on day 7; format: functional; procedure, shortened: as §2
[31] = test system: Mus musculus; test: Effect of compound on total white blood cell count in BDG1 male mice, after intraperitoneal administration at a dose of 3 mg/kg on day 3; format: functional; procedure, shortened: as §2
[32] = test system: Mus musculus; test: Effect of compound on total white blood cell count in BDG1 male mice, after intraperitoneal administration at a dose of 2.25 mg/kg on day 3; format: functional; procedure, shortened: as §2
[33] = test system: Mus musculus; test: Effect of compound on total white blood cell count in BDG1 male mice, after intraperitoneal administration at a dose of 1.27 mg/kg on day 7; format: functional; procedure, shortened: as §4
[34] = organism: Mus musculus; test: Degree of leukopenia produced by compound is assessed form Percent change in white cells on day 3; format: functional; procedure, shortened: as §4
[35] = test system: Mus musculus; test: Effect of compound on total white blood cell count in BDG1 male mice, after intraperitoneal administration at a dose of 2.25 mg/kg on day 5; format: functional; procedure, shortened: as §2
[36] = test system: Mus musculus; test: Effect of compound on total white blood cell count in BDG1 male mice, after intraperitoneal administration at a dose of 1.27 mg/kg on day 3; format: functional; procedure, shortened: as §4
[37] = test system: Mus musculus; test: Effect of compound on total white blood cell count in BDG1 male mice, after intraperitoneal administration at a dose of 1.69 mg/kg on day 3; format: functional; procedure, shortened: as §4
[38] = test system: Mus musculus; test: Effect of compound on total white blood cell count in BDG1 male mice, after intraperitoneal administration at a dose of 1.69 mg/kg on day 7; format: functional; procedure, shortened: as §4
[39] = test system: Mus musculus; test: Effect of compound on total white blood cell count in BDG1 male mice, after intraperitoneal administration at a dose of 1.69 mg/kg on day 5; format: functional; procedure, shortened: as §4

`COC12[C@@H](COC(N)=O)C3=C(C(=O)C(C)=C(N4CC4C)C3=O)N1C[C@@H]1[C@H]2N1C` (stereo partly specified) gave a Change [1] of -4%, a Change [2] of -21% and a minimal effective dose [3] of 0.4 mg/kg. For the same molecule, the Change [4] was -11%, the selectivity ratio [5] was 8 and the Change [6] was -28%. It also gave a Change [7] of -31%, a Change [8] of -49% and a Change [9] of -25%. The Change [10] was -31%, the Change [11] was -44% and the Change [12] was 2%. The Change [13] was -37%, the Change [14] was -30% and the T/C [15] was 163%.
Molecule `COC12[C@@H]3N[C@@H]3CN1C1=C(C(=O)C(Nc3cccnc3)=C(C)C1=O)[C@@H]2COC(N)=O` (stereo partly specified) has a Change [16] of -33%, a Change [17] of -14% and a minimal effective dose [3] of under 0.2 mg/kg. The selectivity ratio [5] was over 16, the Change [18] was -0.2% and the Change [19] was -46%. It also gave a Change [20] of -42%, an E1/2 [21] of -0.31 and a T/C [15] of 211%. The Change [22] was 24%, the Change [23] was -24% and the Change [24] was -43%. The Change [25] was -41% and the Change [26] was -36%.
`COC12[C@@H]3N[C@@H]3CN1C1=C(C(=O)C(N3CC3C)=C(C)C1=O)[C@@H]2COC(N)=O` (stereo partly specified) gave a Change [27] of -39%, a minimal effective dose [3] of 0.1 mg/kg and a Change [28] of -12%. The selectivity ratio [5] was 32, the Change [29] was -5% and the Change [30] was -6%. For the same molecule, the Change [31] was -37%, the Change [32] was -36% and the Change [33] was 18%. It also gave a Change [34] of -24%, an E1/2 [21] of -0.32 and a Change [35] of -32%. For the same molecule, the Change [36] was -16%, the T/C [15] was 233% and the Change [37] was -24%. The Change [38] was 3% and the Change [39] was -5%.
